From ChEMBL document CHEMBL2146398, “Novel interleukin-5 inhibitors based on hydroxyethylaminomethyl-4H-chromen-4-one scaffold” (Bioorg Med Chem, 2012)

Biological target: T1, Interleukin-5 (Mus musculus) (UniProt P04401)
T1 sequence (whole entry): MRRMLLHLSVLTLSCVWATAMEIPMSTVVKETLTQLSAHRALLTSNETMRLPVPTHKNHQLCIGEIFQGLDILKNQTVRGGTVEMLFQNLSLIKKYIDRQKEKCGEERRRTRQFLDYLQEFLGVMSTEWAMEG
Experiment: Inhibition of IL-5 in mouse Y16 cells at 30 uM after 48 hrs by WST1 assay
Format: cell-based
Summary of the method: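 IL-5-dependent pro-B Y16 cells cultured 48 h with 3 units/mL mIL-5, with or without test sample. Proliferation read as cell metabolism by WST-1 reduction. […] Values are means of three independent experiments.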

In order of falling inhibition:
1. O=c1c(CN(CCO)Cc2ccccc2)coc2cccc(OCC3CCCCC3)c12  94.8%
2. O=c1c(CN(CCO)CC2CCCCC2)coc2cccc(OCC3CCCCC3)c12  94.7%
3. O=c1c(CN(CCO)C2CCCCC2)coc2cccc(OCC3CCCCC3)c12  94.5%
4. O=c1c(CN(CCO)c2ccccc2)coc2cccc(OCC3CCCCC3)c12  94.4%
5. Cc1ccc(CN(CCO)Cc2coc3cccc(OCC4CCCCC4)c3c2=O)cc1  94.3%
6. COc1ccc(CN(CCO)Cc2coc3cccc(OCC4CCCCC4)c3c2=O)cc1  94.1%
7. CCCCN(CCO)Cc1coc2cccc(OCC3CCCCC3)c2c1=O  94%
8. O=c1c(CN(CCO)Cc2ccncc2)coc2cccc(OCC3CCCCC3)c12  94%
9. O=c1c(CN(CCO)Cc2ccc(O)cc2)coc2cccc(OCC3CCCCC3)c12  93.7%
10. CCCN(CCO)Cc1coc2cccc(OCC3CCCCC3)c2c1=O  93.7%
11. O=c1c(CN(CCO)Cc2ccc(Cl)cc2)coc2cccc(OCC3CCCCC3)c12  93.4%
12. CC(C)N(CCO)Cc1coc2cccc(OCC3CCCCC3)c2c1=O  90.2%
13. CCN(CCO)Cc1coc2cccc(OCC3CCCCC3)c2c1=O  79.2%
14. CN(CCO)Cc1coc2cccc(OCC3CCCCC3)c2c1=O  56%
